As a reminder, the MIC is the least concentration at which growth counts as inhibited. A higher MIC goes with weaker potency. As a reminder, the IC50 is the midpoint of a concentration-inhibition curve. One may read the inhibition as the relative decrease from the control value, in per cent. Lower therefore signals a weak effect. In general, solubility refers to how much of the substance goes into solution per volume. The pEC50 is the negative decadic logarithm of the EC50, by convention in mol/L.

pEC50: −log10 of the molar value. In brackets after ≈: the same amount, converted by molar mass.

The results in this text go back to ChEMBL document CHEMBL4346763, “Incorporation of a chiral gem-disubstituted nitrogen heterocycle yields an oxazolidinone antibiotic with reduced mitochondrial toxicity” (Bioorg Med Chem Lett, 2019).

The test system of data set [1] is Staphylococcus aureus. Description: Antibacterial activity against Staphylococcus aureus JC9213 by CLSI based broth dilution assay. In kind it is functional. Background: Broth dilution looks for growth in wells or tubes with falling amounts of substance.
A short description of data set [2]: Inhibition of protein synthesis in mitochondria (unknown origin) assessed as [35S]methionine incorporation incubated for 15 to 120 mins by paper disk assay. Also on record: species or system Homo sapiens.
Data set [3] deals with Staphylococcus aureus. Description: Antibacterial activity against methicillin-sensitive Staphylococcus aureus ATCC 8235-4 measured after 16 hrs by broth microdilution method. The format is functional. Conditions: ATCC 8235-4, 16 h. The method in brief: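 Overnight culture diluted 1:200 into plates, sealed, shaken at 150 RPM at 37 °C for 16 h, then OD600 read. MIC defined as the concentration giving at least 90% growth inhibition relative to DMSO-treated wells; μM converted to μg/mL and rounded to nearest integer.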

In data set [4] the test system is Staphylococcus aureus. Description: Antibacterial activity against methicillin-sensitive Staphylococcus aureus ATCC 8235-4 at 6 ug/ml measured after 16 hrs by broth microdilution method relative to control. The format is functional. Conditions: ATCC 8235-4, 16 h. The gist of the method: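 Overnight S. aureus 8235-4 culture diluted 1:200 into LB broth containing compound at 4–22 μM in 2 μM steps. Plates sealed and shaken at 150 rpm, 37 °C, 16 h. OD600 read, and growth inhibition expressed relative to DMSO carrier-only wells. μM values converted to μg/mL and rounded to the nearest integer.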

Data set [5] relates to Staphylococcus aureus. Description: Antibacterial activity against methicillin-resistant Staphylococcus aureus ATCC 43300 measured after 18 hrs by broth microdilution method. The format is functional. The conditions noted are these: ATCC 43300, 18 h. The method in brief: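 S. aureus ATCC 43300 grown overnight in cation-adjusted Mueller Hinton broth at 37 °C, diluted 40-fold and regrown 1.5-3 h to mid-log. Inoculum 5×10^5 CFU/mL added to 8-point 1:2 serial dilutions from a top final concentration of 32 μg/mL or 20 μM, DMSO ≤0.5%, in duplicate. Incubated 18 h at 37 °C without shaking.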

Data set [6] is described as follows: Aqueous solubility of compound. Conditions: buffer. The format is physicochemical.
Data set [7] can be described thus: Stability in gastric pH assessed as compound remaining after 24 hrs relative to control. The format is physicochemical.
The test system of a further data set is HepG2. Description: Cytotoxicity against human HepG2 cells assessed as reduction in cell viability by CellTiter-Glo assay. The format is cell-based. On the technique in general: ATP-based viability assays read luminescence as a measure of living cells.
In the next data set the target is T1, Cytochrome P450 1A2 (Homo sapiens, UniProt P05177).
T1 sequence (P05177 whole entry): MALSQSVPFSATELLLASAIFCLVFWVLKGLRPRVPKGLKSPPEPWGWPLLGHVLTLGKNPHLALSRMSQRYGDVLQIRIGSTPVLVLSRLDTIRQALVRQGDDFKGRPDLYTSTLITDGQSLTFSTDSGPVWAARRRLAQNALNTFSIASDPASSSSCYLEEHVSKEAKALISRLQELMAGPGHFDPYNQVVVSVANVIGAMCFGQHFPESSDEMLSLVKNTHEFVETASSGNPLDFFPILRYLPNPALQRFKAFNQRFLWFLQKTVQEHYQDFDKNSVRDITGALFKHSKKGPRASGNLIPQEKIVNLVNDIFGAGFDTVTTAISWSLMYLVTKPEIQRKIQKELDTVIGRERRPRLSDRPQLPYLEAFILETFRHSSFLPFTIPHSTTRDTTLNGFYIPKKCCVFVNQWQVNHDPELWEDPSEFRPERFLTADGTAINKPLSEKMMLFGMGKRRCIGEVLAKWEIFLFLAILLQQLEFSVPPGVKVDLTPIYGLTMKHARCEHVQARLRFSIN
The data set can be described thus: Inhibition of CYP1A2 (unknown origin). In kind it is ADME.

For the next data set, the target named is Cytochrome P450 2C9 (Homo sapiens, UniProt P11712). Description: Inhibition of CYP2C9 (unknown origin). The format is ADME.
Cytochrome P450 2C9, sequence (P11712 whole entry): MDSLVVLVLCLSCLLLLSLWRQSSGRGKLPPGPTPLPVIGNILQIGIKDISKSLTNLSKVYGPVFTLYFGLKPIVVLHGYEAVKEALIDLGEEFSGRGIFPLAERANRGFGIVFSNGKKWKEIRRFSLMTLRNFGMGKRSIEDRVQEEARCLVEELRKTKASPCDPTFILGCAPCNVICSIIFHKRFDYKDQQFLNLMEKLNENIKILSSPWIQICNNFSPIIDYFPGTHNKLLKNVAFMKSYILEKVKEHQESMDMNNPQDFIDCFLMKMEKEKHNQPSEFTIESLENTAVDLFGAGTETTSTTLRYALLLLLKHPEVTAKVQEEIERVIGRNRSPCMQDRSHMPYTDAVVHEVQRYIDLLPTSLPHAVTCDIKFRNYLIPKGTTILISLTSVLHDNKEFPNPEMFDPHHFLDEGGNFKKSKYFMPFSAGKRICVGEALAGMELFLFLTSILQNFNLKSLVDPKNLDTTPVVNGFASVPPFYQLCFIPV
For a further data set, the target named is Cytochrome P450 2C19 (Homo sapiens, UniProt P33261). Description: Inhibition of CYP2C19 (unknown origin). The format is ADME.
Cytochrome P450 2C19, sequence (P33261 whole entry): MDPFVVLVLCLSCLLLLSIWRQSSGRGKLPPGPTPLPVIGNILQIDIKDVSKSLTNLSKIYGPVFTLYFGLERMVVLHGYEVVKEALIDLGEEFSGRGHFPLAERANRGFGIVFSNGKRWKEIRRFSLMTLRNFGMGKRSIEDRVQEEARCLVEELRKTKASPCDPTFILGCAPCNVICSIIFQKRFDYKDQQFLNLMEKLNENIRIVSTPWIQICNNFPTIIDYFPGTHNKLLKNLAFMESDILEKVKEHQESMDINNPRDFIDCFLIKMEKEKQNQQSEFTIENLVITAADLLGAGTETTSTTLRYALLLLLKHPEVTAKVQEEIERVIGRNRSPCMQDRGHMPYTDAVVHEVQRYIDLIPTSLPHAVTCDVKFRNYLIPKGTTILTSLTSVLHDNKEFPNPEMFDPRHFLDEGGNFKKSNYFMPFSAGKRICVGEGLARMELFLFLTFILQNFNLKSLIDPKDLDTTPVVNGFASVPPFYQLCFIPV
The next data set addresses Cytochrome P450 2D6 (Homo sapiens, UniProt P10635). The data set can be described thus: Inhibition of CYP2D6 (unknown origin). The format is ADME.
The target of the next data set is Cytochrome P450 3A4 (Homo sapiens, UniProt P08684). The data set can be described thus: Inhibition of CYP3A4 (unknown origin). The format is ADME.
Cytochrome P450 3A4, sequence (P08684 whole entry): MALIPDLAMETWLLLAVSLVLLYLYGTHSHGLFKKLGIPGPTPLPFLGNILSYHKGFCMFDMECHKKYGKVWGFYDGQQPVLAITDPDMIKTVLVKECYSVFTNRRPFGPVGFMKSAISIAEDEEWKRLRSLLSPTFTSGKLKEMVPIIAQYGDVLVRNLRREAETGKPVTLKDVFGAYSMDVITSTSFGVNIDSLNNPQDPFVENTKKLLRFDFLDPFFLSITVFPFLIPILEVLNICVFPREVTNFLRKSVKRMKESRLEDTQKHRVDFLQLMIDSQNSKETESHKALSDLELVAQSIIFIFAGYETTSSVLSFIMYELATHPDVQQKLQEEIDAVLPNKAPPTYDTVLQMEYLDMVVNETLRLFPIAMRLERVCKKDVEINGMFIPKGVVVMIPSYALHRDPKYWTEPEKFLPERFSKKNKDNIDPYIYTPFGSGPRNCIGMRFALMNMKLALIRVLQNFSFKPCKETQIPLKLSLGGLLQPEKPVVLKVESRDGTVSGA
Data set [8] in a line: Half life in mouse hepatocytes.
The subject of data set [9] is Staphylococcus aureus. The data set can be described thus: Antibacterial activity against methicillin-resistant Staphylococcus aureus ATCC 43300 at 6 ug/ml measured after 18 hrs by broth microdilution method relative to control. In kind it is functional. The conditions noted are these: ATCC 43300, 18 h.

Cytochrome P450 2D6, sequence (P10635 whole entry): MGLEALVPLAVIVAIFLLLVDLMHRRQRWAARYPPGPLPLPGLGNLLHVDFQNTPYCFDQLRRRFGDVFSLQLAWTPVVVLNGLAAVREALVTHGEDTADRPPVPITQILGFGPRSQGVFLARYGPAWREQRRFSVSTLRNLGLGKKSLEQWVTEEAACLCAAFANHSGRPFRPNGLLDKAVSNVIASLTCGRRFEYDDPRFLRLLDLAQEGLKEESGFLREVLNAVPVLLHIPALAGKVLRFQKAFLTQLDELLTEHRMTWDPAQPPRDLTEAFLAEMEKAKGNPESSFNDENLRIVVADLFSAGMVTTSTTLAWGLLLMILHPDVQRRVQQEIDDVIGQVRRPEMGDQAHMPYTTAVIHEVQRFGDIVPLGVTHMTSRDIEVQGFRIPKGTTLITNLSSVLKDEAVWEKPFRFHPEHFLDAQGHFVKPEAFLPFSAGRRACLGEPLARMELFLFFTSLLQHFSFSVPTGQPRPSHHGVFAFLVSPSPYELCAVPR

In the data set on Staphylococcus aureus [1], `CC(=O)NC[C@H]1CN(c2ccc(C3=CCOCC3)c(F)c2)C(=O)O1` had an MIC of 1 µg/mL (≈ 2.99 µM). Besides, in data set [2], the 50% inhibitory concentration (IC50) was 0.95 µg/mL (≈ 2.84 µM).

`CC(=O)NC[C@H]1CN(c2ccc(-n3cncn3)c(F)c2)C(=O)O1` displayed an MIC with Staphylococcus aureus [1] of 4 µg/mL (≈ 12.5 µM). In addition, in [2], the IC50 was determined as 1.7 µg/mL (≈ 5.32 µM).

`C/N=c1\ccc(-c2ccc(N3C[C@H](CNC(C)=O)OC3=O)cc2F)ccc1O` came in with an MIC against Staphylococcus aureus [1] of 2 µg/mL (≈ 5.19 µM). In data set [2], the IC50 worked out at 0.83 µg/mL (≈ 2.15 µM).

In the case of `CC(=O)NC[C@H]1CN(c2ccc(N3CCOC4(CCN(C)C4)C3)c(F)c2)C(=O)O1` (some centres undefined), the MIC with Staphylococcus aureus [3] is > 32 µg/mL.

`CC(=O)NC[C@H]1CN(c2ccc(N3CCOC4(CCOC4)C3)c(F)c2)C(=O)O1` (some centres undefined) displayed an inhibition at 6 µg/mL with Staphylococcus aureus [4] of 65%.

On to `CC(=O)NC[C@H]1CN(c2ccc(N3CCOC(C)(CCCOC(C)=O)C3)c(F)c2)C(=O)O1` (some centres undefined), for which the MIC with Staphylococcus aureus [3] is > 32 µg/mL.

As for `CC(=O)NC[C@H]1CN(c2ccc(N3CCOC(C)(CCCO)C3)c(F)c2)C(=O)O1` (some centres undefined), the MIC in the data set on Staphylococcus aureus [5] was > 32 µg/mL.

For `CC(=O)NC[C@H]1CN(c2ccc(N3CCOC(C)(CCN(C)C)C3)c(F)c2)C(=O)O1` (some centres undefined), the MIC in the data set on Staphylococcus aureus [3] is > 32 µg/mL.

In the data set on Staphylococcus aureus [5], `CC(=O)NC[C@H]1CN(c2ccc(N3CCOC(C)(C)C3)c(F)c2)C(=O)O1` displayed an MIC of 8 µg/mL (≈ 21.9 µM).

As for `CC(=O)NC[C@H]1CN(c2ccc(N3CCO[C@]4(CCCOC4)C3)c(F)c2)C(=O)O1`, the MIC in the data set on Staphylococcus aureus [3] was determined as 9 µg/mL (≈ 22.1 µM). For the same compound, in [6], the solubility was > 48.49 µg/mL. Moreover, in data set [7], the Stability turned out to be 89%. Moreover, the pEC50 in the data set on HepG2 is < 4.52. Further, the INH on Cytochrome P450 1A2, at Cytochrome P450 2C9, on Cytochrome P450 2C19, on Cytochrome P450 2D6 and on Cytochrome P450 3A4 was > 100 µM throughout. The compound further came in with a t1/2 in data set [8] of 2.138 h.

In turn, `C=CCC1(C)CN(c2ccc(N3C[C@H](CNC(C)=O)OC3=O)cc2F)CCO1` (some centres undefined) showed an MIC in the data set with Staphylococcus aureus [5] of 16 µg/mL (≈ 40.9 µM).

Regarding `CC(=O)NC[C@H]1CN(c2ccc(N3CCO[C@@]4(CCCOC4)C3)c(F)c2)C(=O)O1`, the MIC with Staphylococcus aureus [5] turned out to be 5 µg/mL (≈ 12.3 µM); with Staphylococcus aureus [3], 6 µg/mL (≈ 14.7 µM). The solubility in data set [6] is > 52.15 µg/mL. In addition, the Stability in data set [7] is listed as 94%. Moreover, in the data set on HepG2, the pEC50 was < 4.52. Also, the INH on Cytochrome P450 1A2, on Cytochrome P450 2C9, at Cytochrome P450 2C19, at Cytochrome P450 2D6 and on Cytochrome P450 3A4 was > 100 µM in each case. This compound also showed a t1/2 in data set [8] of 2.83 h.

For `CCCC1(CO)CN(c2ccc(N3C[C@H](CNC(C)=O)OC3=O)cc2F)CCO1` (some centres undefined), the inhibition at 6 µg/mL with Staphylococcus aureus [4] is 48%.

As to `CC(=O)NC[C@H]1CN(c2ccc(N3CCOC4(CCCOC4)C3)c(F)c2)C(=O)O1` (some centres undefined), the MIC with Staphylococcus aureus [3] was 7 µg/mL (≈ 17.2 µM).

For `CC(=O)NC[C@H]1CN(c2ccc(N3CCOC4(CCCN(C(C)=O)C4)C3)c(F)c2)C(=O)O1` (some centres undefined), the inhibition at 6 µg/mL in the data set on Staphylococcus aureus [9] and with Staphylococcus aureus [4] was 18% in each case.

For the compound `CCCC1(C)CN(c2ccc(N3C[C@H](CNC(C)=O)OC3=O)cc2F)CCO1` (some centres undefined), in the data set with Staphylococcus aureus [5], the minimal inhibitory concentration (MIC) came out at 16 µg/mL (≈ 40.7 µM).

As for `CC(=O)NC[C@H]1CN(c2ccc(N3CCOC4(CCNC4)C3)c(F)c2)C(=O)O1` (some centres undefined), in the data set with Staphylococcus aureus [3], the MIC was > 32 µg/mL.

For `C=CCC1(COCc2ccccc2)CN(c2ccc(N3C[C@H](CNC(C)=O)OC3=O)cc2F)CCO1` (some centres undefined), the MIC in the data set with Staphylococcus aureus [3] is > 32 µg/mL.

On to `CC(=O)NC[C@H]1CN(c2ccc(N3CCOC4(CCCNC4)C3)c(F)c2)C(=O)O1` (some centres undefined), for which the MIC in the data set with Staphylococcus aureus [3] is > 32 µg/mL.

Turning to `CC(=O)NC[C@H]1CN(c2ccc(N3CCN(C(=O)CO)CC3)c(F)c2)C(=O)O1` [EPEREZOLID], the lowest concentration to inhibit growth in the data set on Staphylococcus aureus [1] (MIC) was 2 µg/mL (≈ 5.07 µM). Moreover, in data set [2], the IC50 was 4.2 µg/mL (≈ 10.6 µM).

Regarding `CC(=O)NC[C@H]1CN(c2ccc(N3CCOCC3)c(F)c2)C(=O)O1` [LINEZOLID], the IC50 in data set [2] was 12.8 µg/mL (≈ 37.9 µM). Further, the MIC with Staphylococcus aureus [5] is 1 µg/mL (≈ 2.96 µM). The Stability in data set [7] was 98%. In addition, the pEC50 in the data set on HepG2 is < 4.52. Moreover, the INH at Cytochrome P450 1A2, at Cytochrome P450 2C9, on Cytochrome P450 2C19, on Cytochrome P450 2D6 and on Cytochrome P450 3A4 was > 100 µM each time. Besides, the t1/2 in data set [8] was > 3.613 h.
